These results are taken from ChEMBL document CHEMBL1125624, “Identification and exploitation of the sigma-opiate pharmacophore” (J Med Chem, 1991).

Structures are written as SMILES.

The assay deals with Sigma non-opioid intracellular receptor 1 (Rattus norvegicus, UniProt Q9R0C9). Kind of assay: Binding affinity towards sigma opioid receptor was determined in rat cerebral homogenate using [3H]haloperidol as radioligand. Summed up: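 Male Sprague-Dawley rat cerebellum was homogenized in 50 mM Tris-HCl pH 7.7 and spun at 39000g for 15 min, three times in all. At least nine competitor concentrations were run with 1 nM [3H]haloperidol plus 25 nM spiperone (to block D2) on 3 mg wet-weight tissue for 90 min. Nonspecific binding was taken with 10 µM DTG. GF/C filtration, scintillation counting; Ki ± SEM, minimum three determinations.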
Sequence of Sigma non-opioid intracellular receptor 1 (Q9R0C9 whole entry): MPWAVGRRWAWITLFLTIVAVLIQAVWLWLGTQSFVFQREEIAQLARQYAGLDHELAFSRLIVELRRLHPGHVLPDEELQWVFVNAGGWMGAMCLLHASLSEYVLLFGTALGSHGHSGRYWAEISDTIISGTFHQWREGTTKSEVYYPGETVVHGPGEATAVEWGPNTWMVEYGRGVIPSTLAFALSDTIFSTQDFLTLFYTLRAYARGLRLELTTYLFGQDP
By Ki is commonly meant the dissociation constant of the complex between target and ligand, obtained from inhibition or displacement. As to `C[C@H](Cc1ccccc1)NCC1CC1`, the affinity corresponds to a Ki of 664 nM.
The molecule `C[C@H](Cc1ccccc1)NCCC(=O)c1ccccc1` yielded a Ki of 73 nM. This Ki is about 9.1-fold lower than that of the molecule before.
Molecule `C[C@H](Cc1ccccc1)NCCOc1ccccc1` displayed a Ki of 32 nM.
In the case of `C[C@@H](Cc1ccccc1)N(C)CCc1ccccc1`, the affinity, expressed as Ki, was 16 nM.
Regarding `C[C@H](Cc1ccccc1)NCCCc1ccccc1`, the Ki was found to be 14 nM. The Ki values of the last two molecules are within 1.5-fold of each other.
`C[C@@H](Cc1ccccc1)NCCc1ccccc1` displayed an inhibition constant (Ki) of 4.8 nM.
`C[C@H](Cc1ccccc1)NCCc1ccccc1`: affinity was put at a Ki of 46 nM. This Ki lies about 9.6-fold higher than the previous one.
Regarding `CC(Cc1ccccc1)NCCCCc1ccccc1` (racemic), the inhibition constant Ki was 3.9 nM.
In turn, `CC(N)Cc1ccccc1` (racemic) [AMPHETAMINE] registered a Ki above 50000 nM.
`C[C@H](Cc1ccccc1)NCc1ccccc1` [N-BENZYLAMPHETAMINE] displayed an inhibitory constant (Ki) of 103 nM.
